ChEMBL document CHEMBL4706642, “Discovery of a Potent Dual Inhibitor of Acetylcholinesterase and Butyrylcholinesterase with Antioxidant Activity that Alleviates Alzheimer-like Pathology in Old APP/PS1 Mice” (J Med Chem, 2021)
The source made the active and inactive calls.

Legend:
[1] = biological target: Beta-secretase 1 (Homo sapiens) (UniProt P56817); test: Inhibition of recombinant human BACE-1 at 1 uM using methoxycoumarin-Ser-Glu-Val-Asn-Leu-Asp-Ala-Glu-Phe-Lys-dinitrophenyl as substrate preincubated for 1 hr followed by substrate addition and measured after 15 mins by fluorescence based assay relative to control; details: time 75.0 min
Sequence of Beta-secretase 1 (Homo sapiens) (P56817 whole entry): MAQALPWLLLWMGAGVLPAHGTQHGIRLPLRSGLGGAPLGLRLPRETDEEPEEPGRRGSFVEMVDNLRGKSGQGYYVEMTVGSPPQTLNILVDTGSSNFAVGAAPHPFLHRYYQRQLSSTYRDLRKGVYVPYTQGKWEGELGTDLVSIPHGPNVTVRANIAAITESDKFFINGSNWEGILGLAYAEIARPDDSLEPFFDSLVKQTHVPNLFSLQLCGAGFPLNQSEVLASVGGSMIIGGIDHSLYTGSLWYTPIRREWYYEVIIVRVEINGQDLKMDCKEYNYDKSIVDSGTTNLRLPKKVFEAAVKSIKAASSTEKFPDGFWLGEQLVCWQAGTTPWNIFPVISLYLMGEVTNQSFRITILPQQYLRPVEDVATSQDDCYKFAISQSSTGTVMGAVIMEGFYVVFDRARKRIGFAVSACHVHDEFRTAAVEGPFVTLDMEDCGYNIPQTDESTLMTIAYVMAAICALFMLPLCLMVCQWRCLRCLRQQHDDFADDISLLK

[2] = biological target: T1, Cholinesterase (Homo sapiens, UniProt P06276); test: Inhibition of human serum BChE using butyrylthiocholineiodide as substrate preincubated for 20 mins followed by substrate addition by Ellman's method; assay type: cell-free
T1 sequence (P06276 whole entry): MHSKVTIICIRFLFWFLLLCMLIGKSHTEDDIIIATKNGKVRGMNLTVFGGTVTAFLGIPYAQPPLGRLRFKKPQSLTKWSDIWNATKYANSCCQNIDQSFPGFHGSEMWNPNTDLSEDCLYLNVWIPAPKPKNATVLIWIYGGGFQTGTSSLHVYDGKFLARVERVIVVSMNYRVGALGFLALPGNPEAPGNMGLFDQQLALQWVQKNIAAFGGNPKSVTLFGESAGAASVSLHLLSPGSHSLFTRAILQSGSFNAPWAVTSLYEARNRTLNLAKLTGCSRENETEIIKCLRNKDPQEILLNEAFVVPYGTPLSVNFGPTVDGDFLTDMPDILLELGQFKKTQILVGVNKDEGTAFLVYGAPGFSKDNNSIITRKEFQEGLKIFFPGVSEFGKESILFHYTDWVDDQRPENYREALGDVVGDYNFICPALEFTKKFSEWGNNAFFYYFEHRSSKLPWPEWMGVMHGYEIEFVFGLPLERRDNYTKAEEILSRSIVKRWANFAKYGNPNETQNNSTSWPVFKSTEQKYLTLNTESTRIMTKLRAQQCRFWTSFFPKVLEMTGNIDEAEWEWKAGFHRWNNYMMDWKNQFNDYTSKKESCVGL
Summary of the method: (§1)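 Enzyme was 0.02 U/mL human recombinant AChE or human serum BChE. Non-enzymatic hydrolysis was corrected. IC50 came from a % inhibition vs log[I] regression. Selectivity = IC50 hBChE/IC50 hAChE. Mean ± SEM of ≥2 experiments, each in duplicate/triplicate.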

[3] = Antioxidant activity assessed as DPPH radical scavenging activity incubated for 30 mins under dark condition by UV-Vis spectrophotometric analysis; assay type: functional
[4] = biological target: Acetylcholinesterase (Homo sapiens, UniProt P22303); test: Inhibition of recombinant human AChE using acetylthiocholineiodide as substrate preincubated for 20 mins followed by substrate addition by Ellman's method; summary of the method: as §1
Sequence of Acetylcholinesterase (P22303 whole entry): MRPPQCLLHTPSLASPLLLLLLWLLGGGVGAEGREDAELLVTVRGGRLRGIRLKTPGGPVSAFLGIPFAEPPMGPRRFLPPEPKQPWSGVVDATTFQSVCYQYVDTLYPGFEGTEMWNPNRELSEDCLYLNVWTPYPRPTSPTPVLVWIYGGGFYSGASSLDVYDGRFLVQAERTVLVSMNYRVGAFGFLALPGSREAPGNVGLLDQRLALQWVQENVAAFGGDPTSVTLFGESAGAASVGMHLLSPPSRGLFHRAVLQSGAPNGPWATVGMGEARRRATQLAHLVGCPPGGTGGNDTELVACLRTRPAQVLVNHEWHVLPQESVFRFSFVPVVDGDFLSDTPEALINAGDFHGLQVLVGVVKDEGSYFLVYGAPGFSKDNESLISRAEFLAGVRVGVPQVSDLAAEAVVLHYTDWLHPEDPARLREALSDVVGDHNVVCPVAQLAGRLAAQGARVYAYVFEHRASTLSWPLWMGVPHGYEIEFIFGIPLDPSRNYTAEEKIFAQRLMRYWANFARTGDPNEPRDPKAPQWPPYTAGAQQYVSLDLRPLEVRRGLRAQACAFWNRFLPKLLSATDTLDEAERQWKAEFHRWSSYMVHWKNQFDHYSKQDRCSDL

[5] = Permeability of the compound in PBS/EtOH buffer (70:30) by PAMPA-BBB assay; assay type: ADME; details: read-out: permeability
Summary of the method: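 PAMPA-BBB permeability, reported as Pe in 10⁻⁶ cm s⁻¹, with CNS+ defined as Pe > 5.1. Mean ± SD of three experiments, each in triplicate.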

[6] = Selectivity index, ratio of IC50 for human serum BChE using butyrylthiocholineiodide as substrate to IC50 for recombinant human AChE using acetylthiocholine iodide as substrate
Summary of the method: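 Ellman spectrophotometric assay in 0.1 M phosphate buffer, pH 8.0, with 340 μM DTNB. Enzyme was 0.02 U/mL human recombinant AChE or human serum BChE. […] Then 550 μM ATCh or BTCh was added, and A412 was followed for 210 s. Non-enzymatic hydrolysis was corrected. IC50 came from a % inhibition vs log[I] regression. Selectivity = IC50 hBChE/IC50 hAChE. Mean ± SEM of ≥2 experiments, each in duplicate/triplicate.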

[7] = biological target: Acetylcholinesterase (Electrophorus electricus) (UniProt O42275); test: Displacement of propidium iodide from PAS-region of electric eel AChE assessed as decrease in fluorescence intensity at 4 to 92 uM by spectrofluorimetric analysis relative to control; set-up: scale not given: the % may be the effect or the level left; details: dose 4-92 µM
Sequence of Acetylcholinesterase (Electrophorus electricus) (O42275 24-633 limits assumed): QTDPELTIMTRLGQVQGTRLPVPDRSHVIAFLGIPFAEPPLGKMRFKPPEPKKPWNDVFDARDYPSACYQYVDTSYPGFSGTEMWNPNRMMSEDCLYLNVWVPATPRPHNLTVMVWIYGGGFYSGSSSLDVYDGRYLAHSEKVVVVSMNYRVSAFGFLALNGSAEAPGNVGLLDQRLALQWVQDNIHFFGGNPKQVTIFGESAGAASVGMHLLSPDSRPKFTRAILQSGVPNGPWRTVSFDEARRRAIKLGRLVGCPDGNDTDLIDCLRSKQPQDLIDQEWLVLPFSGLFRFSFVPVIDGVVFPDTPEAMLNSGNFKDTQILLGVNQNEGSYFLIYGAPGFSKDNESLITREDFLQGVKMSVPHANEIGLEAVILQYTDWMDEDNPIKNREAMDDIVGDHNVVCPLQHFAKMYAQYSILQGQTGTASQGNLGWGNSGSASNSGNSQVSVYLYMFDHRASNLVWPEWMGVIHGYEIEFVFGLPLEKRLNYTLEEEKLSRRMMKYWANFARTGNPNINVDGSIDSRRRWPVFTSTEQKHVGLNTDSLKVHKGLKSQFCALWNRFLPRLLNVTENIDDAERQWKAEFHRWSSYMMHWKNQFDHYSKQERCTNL
Summary of the method: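 Back-titration fluorescence assay using electric eel AChE (type VI-S). Inhibitor was added in successive aliquots from a MeOH stock. Emission was read at 602 nm with excitation at 535 nm, after subtracting blanks. […] Three independent experiments.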

[8] = biological target: T1, Cholinesterase; test: Inhibition of human serum BChE at 100 uM using butyrylthiocholineiodide as substrate preincubated for 20 mins followed by substrate addition by Ellman's method relative to control; assay type: cell-free
[9] = biological target: Beta-secretase 1 (Homo sapiens) (UniProt P56817); test: Inhibition of recombinant human BACE-1 at 5 uM using methoxycoumarin-Ser-Glu-Val-Asn-Leu-Asp-Ala-Glu-Phe-Lys-dinitrophenyl as substrate preincubated for 1 hr followed by substrate addition and measured after 15 mins by fluorescence based assay relative to control; details: time 75.0 min
[10] = Drug concentration in wild type C57BL6 mouse plasma at 2 mg/kg, ip thrice a week for 2 weeks observed after 4 hrs post last dose by HPLC/MS/MS analysis; details: in vivo
[11] = Drug concentration in wild type C57BL6 mouse brain at 2 mg/kg, ip thrice a week for 2 weeks observed after 4 hrs post last dose by HPLC/MS/MS analysis; details: in vivo

Row | SMILES | inhibition [1] | IC50 [2] [nM] | IC50 [3] [nM] | IC50 [4] [nM] | Papp [5] [×10⁻⁶ cm/s] | Ratio IC50 [6] | Activity [7] [%] | inhibition [8] [%] | inhibition [9] [%] | concentration at 336 h [10] [ng/mL] | concentration at 336 h [11] [ng/g]
1 | COc1cc(CNC(=O)CCCCNc2c3c(nc4cc(Cl)ccc24)CC2C=C(C)CC3C2)ccc1O (stereo unspecified) | 55.6% | 52.2 | 68500 | 5.48 | 11.5 | 9.5 |  |  |  |  | 
2 | COc1cc(CNC(=O)CCCCCCCNc2c3c(nc4cc(Cl)ccc24)CC2C=C(C)CC3C2)ccc1O (stereo unspecified) | 3.6% | 51.8 | 70800 | 1.94 | 20.1 | 26.7 |  |  |  |  | 
3 | COc1cc(CNC(=O)CCCC/C=C/CNc2c3c(nc4cc(Cl)ccc24)CC2C=C(C)CC3C2)ccc1O (stereo unspecified) | inactive | 78.1 | 31700 | 4.41 | 16.8 | 17.7 |  |  |  |  | 
4 | COc1cc(CNC(=O)CCCC/C=C/C(C)C)ccc1O [CAPSAICIN] | inactive |  | 50300 | > 200000 | 10.3 |  | 11 | 20 |  |  | 
5 | CC1=CC2Cc3nc4cc(Cl)ccc4c(N)c3C(C1)C2 (stereo unspecified) |  |  |  |  |  |  |  |  | 14 |  | 
6 | COc1cc(CNC(=O)CCCCCNc2c3c(nc4cc(Cl)ccc24)CC2C=C(C)CC3C2)ccc1O (stereo unspecified) | 34.3% | 70 | 62600 | 4.35 | 14.9 | 16.1 |  |  |  |  | 
7 | COc1cc(CNC(=O)CCCCCCCCNc2c3c(nc4cc(Cl)ccc24)CC2C=C(C)CC3C2)ccc1O (stereo unspecified) | 23.7% | 36.1 | 64600 | 2.94 | 21.8 | 12.3 |  |  |  |  | 
8 | COc1cc(CNC(=O)CCCC/C=C/CCCNc2c3c(nc4cc(Cl)ccc24)CC2C=C(C)CC3C2)ccc1O (stereo unspecified) | 21.6% | 53.1 | 54600 | 5.64 | 22.3 | 9.4 |  |  |  |  | 
9 | COc1cc2c(cc1OC)C(=O)C(CC1CCN(Cc3ccccc3)CC1)C2 (stereo unspecified) [DONEPEZIL] |  |  |  |  |  |  |  |  |  | 6460 | 6130
10 | COc1cc(CNC(=O)c2ccc(CNc3c4c(nc5cc(Cl)ccc35)CC3C=C(C)CC4C3)cc2)ccc1O (stereo unspecified) | inactive | 290 | 71400 | 24.9 | 14.3 | 11.6 |  |  |  |  | 
